Columns and labels:
MCF7 [1] = assay: Cytotoxicity against human MCF7 cells at 0.1 nM by MTT assay relative to control in presence of 17-beta-estradiol; type: functional
How it was run: (§1)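 MCF-7 cells were kept in phenol red-free MEM with 5% dextran-charcoal-stripped FBS supplemented with 0.1 nM 17β-estradiol. They were treated for 3 days with test compounds at 10 µM, 17β-estradiol at 0.1 nM, or ICI 182,780 at 1 µM, all in DMSO. MTT conversion was read at 550 nm. OD × 100/OD of estradiol-alone control, mean ± SEM, ≥3 independent assays.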

MCF7 [2] = assay: Cytotoxicity against human MCF7 cells at 0.1 nM by MTT assay relative to control in absence of 17-beta-estradiol; type: functional
[3] = molecular target: T1, Estrogen receptor (Homo sapiens) (UniProt P03372); assay: Binding affinity to recombinant ERalpha by fluorescence polarization assay relative to 17-beta-estradiol
T1 sequence (whole entry): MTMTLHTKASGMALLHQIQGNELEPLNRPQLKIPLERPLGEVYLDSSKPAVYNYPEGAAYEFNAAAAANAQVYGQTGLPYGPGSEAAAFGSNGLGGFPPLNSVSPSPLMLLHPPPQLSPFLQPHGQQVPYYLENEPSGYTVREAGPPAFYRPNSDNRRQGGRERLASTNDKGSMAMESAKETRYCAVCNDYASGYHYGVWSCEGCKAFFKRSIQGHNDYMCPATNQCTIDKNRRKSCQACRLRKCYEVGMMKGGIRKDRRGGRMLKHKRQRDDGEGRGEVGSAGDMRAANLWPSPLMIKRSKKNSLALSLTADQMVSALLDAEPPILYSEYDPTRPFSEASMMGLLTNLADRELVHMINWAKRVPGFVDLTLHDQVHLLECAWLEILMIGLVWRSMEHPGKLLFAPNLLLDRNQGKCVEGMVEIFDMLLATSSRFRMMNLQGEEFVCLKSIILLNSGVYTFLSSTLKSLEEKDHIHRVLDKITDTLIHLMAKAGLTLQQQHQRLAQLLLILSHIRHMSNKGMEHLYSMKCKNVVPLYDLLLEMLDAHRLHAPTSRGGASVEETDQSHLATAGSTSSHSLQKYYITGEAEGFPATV

MCF7 [4] = assay: Cytotoxicity against human MCF7 cells at 10 uM by MTT assay relative to control in absence of 17-beta-estradiol; type: functional
How it was run: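 MCF-7 cells were grown in phenol red-free MEM with 5% dextran-charcoal-stripped FBS and vehicle (DMSO) only. They were exposed for 3 days to agents dissolved in DMSO: test compounds at 10 µM, 17β-estradiol at 0.1 nM, ICI 182,780 at 1 µM. MTT formazan was read at 550 nm. Efficacy = OD test × 100/OD vehicle control, given as mean ± SEM of at least three independent assays.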

MCF7 [5] = assay: Cytotoxicity against human MCF7 cells at 10 uM by MTT assay relative to control in presence of 17-beta-estradiol; type: functional; how it was run: as §1
MCF7 [6] = assay: Cytotoxicity against human MCF7 cells by MTT assay in absence of 17-beta-estradiol; type: functional, cell-based
How it was run: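 Cells were grown in steroid-depleted medium (phenol red-free MEM, 5% dextran-charcoal FBS) plus DMSO vehicle. Increasing concentrations of agents in DMSO were applied for 3 days. Viable cells were estimated from MTT formazan absorbance at 550 nm. EC50 = concentration giving 50% of efficacy, computed only for statistically significant effects.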

MCF7 [7] = assay: Cytotoxicity against human MCF7 cells by MTT assay in presence of 17-beta-estradiol; type: functional, cell-based
How it was run: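 In phenol red-free MEM with 5% dextran-charcoal-treated FBS containing 0.1 nM 17β-estradiol, MCF-7 cultures received increasing concentrations of agents (DMSO solutions) for 3 days. Readout was MTT formazan absorbance at 550 nm relative to cells given the hormone alone. EC50 = concentration reaching 50% of efficacy, derived only for statistically significant effects.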

MCF7 [8] = assay: Cytotoxicity against human MCF7 cells at 1 uM by MTT assay relative to control in presence of 17-beta-estradiol; type: functional
How it was run: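 MCF-7 cells in phenol red-free MEM with 5% dextran-charcoal-stripped FBS, supplemented with 0.1 nM 17β-estradiol. Treated with ICI 182,780 at 1 µM (DMSO) for 3 days. MTT conversion to formazan read at 550 nm. Efficacy = OD treated ×100/OD of estradiol-alone control; mean ± SEM of ≥3 independent assays.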

MCF7 [9] = assay: Cytotoxicity against human MCF7 cells at 1 uM by MTT assay relative to control in the absence of 17-beta-estradiol; type: functional
How it was run: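 MCF-7 cells in phenol red-free MEM with 5% dextran-charcoal-stripped FBS, vehicle (DMSO) only, no estradiol. ICI 182,780 at 1 µM applied for 3 days. Viable cells assessed by MTT formazan absorbance at 550 nm. Efficacy = OD treated ×100/OD vehicle control; mean ± SEM of at least three independent assays.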

relative binding affinity (RBA) [3]	Structure (SMILES)	Activity (MCF7 [1])	Activity (MCF7 [2])	Activity (MCF7 [4])	Activity (MCF7 [5])	EC50 (MCF7 [6])	EC50 (MCF7 [7])	Activity (MCF7 [8])	Activity (MCF7 [9])
	C[C@]12CC[C@@H]3c4ccc(O)cc4CC[C@H]3[C@@H]1CC[C@@H]2O [ESTRADIOL]	104%	163%						
0.94	C=C(C)C(O)Cc1c(OC)cc2oc(-c3ccc(O)cc3O)c(C=O)c2c1O (stereo not drawn) [EBENFURAN VII]			123%	79%				
0.09	COc1cc2oc(-c3ccc(O)cc3O)c(C=O)c2c(O)c1CC=C(C)C [EBENFURAN III]			47%	31%	2.6 µM	2.9 µM		
	C[C@]12CC[C@@H]3c4ccc(O)cc4C[C@@H](CCCCCCCCC[S+]([O-])CCCC(F)(F)C(F)(F)F)[C@H]3[C@@H]1CC[C@@H]2O (stereo partly drawn) [FULVESTRANT]							63%	103%
0.46	COc1cc(O)ccc1-c1oc2cc(OC)c(CC=C(C)C)c(O)c2c1C=O [EBENFURAN IV]			54%	31%	6.7 µM	3.9 µM		
0.18	COc1cc(O)c2c(C=O)c(-c3ccc(O)cc3O)oc2c1 [EBENFURAN II]			111%	64%		5.5 µM		
0.06	COc1cc(O)ccc1-c1oc2cc(OC)c(CCC(C)(C)O)c(O)c2c1C=O [EBENFURAN VI]			154%	118%	4.8 µM			
0.23	COc1cc2oc(-c3ccc(O)cc3O)c(C=O)c2c(O)c1CCC(C)(C)O [EBENFURAN V]			115%	98%				
